Each structure is given as a SMILES string. Activity calls are given as the source filed them. Cut-off read from the data, not from the text of the source, unless noted: active = inhibition above about 30%; inactive = the rest.

Assay [1] can be described thus: HUVEC growth inhibition – cell-based, human, primary screen (AID 575;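 active = viability at or below 30% in both replicate assays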;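 note: 100% = median of untreated cell wells with 0.1% DMSO on each plate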). The settings on record: HUVEC proliferation, CellTiter-Glo luminescence, 72 h; at 10 µM; stronger effect = lower value. In a few lines: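 Test system: primary human umbilical vein endothelial cells; medium: endothelial basal medium with 2% FBS plus growth supplements; dosing: 10 µM compound only; times: 72 h treatment at 37 °C; signal: CTG luminescence; read-out: % viability relative to median vehicle-well signal on each plate; control set: vehicle and MePR control wells; plate: 384-well, collagen-coated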

Assay [2] in a line: H69AR cell proliferation blockers – human, duplicate replicates, primary screen (AID 580;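 active = viability at or under a set limit in both replicates, limit being median viability minus 3 SD, cut at about 48% in these data, passing the limit was not always enough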;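 note: 100% = mean luminescence of untreated wells and 0% = no signal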). The following applies: H69AR lung tumor cells viability, ATP luminescence, 72 h; at 10 µM; stronger effect = lower value.
Assay [3] can be described thus: MRP1 drug-resistance reversers in H69AR cells – cell-based, doxorubicin co-treatment, pilot screen (AID 601;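 active = viability loss from added drug above about 55%, and viability with drug at most 40%, in both replicates, limit read from the data, passing the limit was not always enough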). The settings on record: CellTiter-Glo, 72 h, at 10 µM; for differential viability (reversal): stronger effect = higher value.
Assay [4] can be described thus: yeast transport mutant growth inhibition pilot in 384-well plates, post-Golgi transport modulator project (AID 636; in the data active = inhibition above about 31%). The settings on record: absorbance 615 nm, about 18 h, stronger effect = higher value.
Assay [5] can be described thus: growth suppression of yeast trafficking mutant, preliminary HTS, modulators of trafficking downstream of Golgi apparatus project, 1536-format plate, OD 615 nm (AID 637). The settings on record: yeast transport mutant growth, absorbance 615 nm, 18 h; stronger effect = higher value.
Where [6] appears, read: H69AR cells + 2 uM doxorubicin, measured here: viability with 2 uM doxorubicin, stronger effect = lower value.
[7] abbreviates: H69AR cells, compound alone cytotoxicity.

`O=C(Cc1nn[nH]n1)NCCC1=CCCCC1`: the viability was 82.8% (inactive) in assay [1], 95.7% (inactive) in assay [2], 91.1% in assay [3] (setting [6]) and 95.7% in assay [3] (setting [7]). Further, the differential viability (reversal) in assay [3] (H69AR cells + 2 uM doxorubicin) is 4.6% (inactive). Besides, the inhibition in assay [4] was -1.04% (inactive); in assay [5], -4.76% (inactive).
Turning to `CCCN(CCO)Cc1cccc(Br)c1`, the viability is 101% (inactive) in assay [1], 99.1% (inactive) in assay [2], 93.8% in assay [3] (setting [6]) and 99.1% in assay [3] (setting [7]). Moreover, the differential viability (reversal) in assay [3] (H69AR cells + 2 uM doxorubicin) is 5.32% (inactive). Further, the figures for the inhibition in assay [4] and in assay [5] were -6.05% (inactive) and 3.65% (inactive), respectively.
Regarding `Nc1nc(-c2ccc(Cl)cc2)nn1C(=O)c1cccnc1`, the viability in assay [1] is 98.2% (inactive); in assay [2], 96.4% (inactive); in assay [3] (setting [6]), 95.5%; in assay [3] (setting [7]), 96.4%. In addition, the differential viability (reversal) in assay [3] (H69AR cells + 2 uM doxorubicin) is 0.94% (inactive). For the same compound, the inhibition is 0.13% (inactive) in assay [4] and 4.29% (inactive) in assay [5].
With `CCc1nnc(NC(=O)CSc2nc3ccccc3s2)s1`, the viability in assay [1] was 93% (inactive); in assay [2], 101% (inactive); in assay [3] (setting [6]) it was 91.1%; in assay [3] (setting [7]) it was 101%. Also, the differential viability (reversal) in assay [3] (H69AR cells + 2 uM doxorubicin) was 10.1% (inactive). Further, the inhibition was -2.24% (inactive) in assay [4] and 0.48% (inactive) in assay [5].
For the compound `c1ccc(CNC2=NCCC2)nc1`, the viability was 102% (inactive) in assay [1], 101% (inactive) in assay [2], 96.8% in assay [3] (setting [6]) and 101% in assay [3] (setting [7]). For the same compound, the differential viability (reversal) in assay [3] (H69AR cells + 2 uM doxorubicin) is 3.93% (inactive). Moreover, the inhibition in assay [4] was -0.91% (inactive); in assay [5], -7.46% (inactive).
Consider `O=C(O)CCc1ccc(-c2cccs2)n1NC(=O)c1ccco1`, for which the viability in assay [1] was 105% (inactive); in assay [2] it was 96.8% (inactive); in assay [3] (setting [6]) it was 88.5%; in assay [3] (setting [7]), 96.8%. In addition, the differential viability (reversal) in assay [3] (H69AR cells + 2 uM doxorubicin) is 8.25% (inactive). The inhibition in assay [4] is 0.39% (inactive); in assay [5] it was 9.05% (inactive).
Turning to `CCN1CCN(Cc2c(C)[nH]c3ccc(OC)cc3c2=O)CC1`, the viability is 96.8% (inactive) in assay [1], 93.5% (inactive) in assay [2], 88.8% in assay [3] (setting [6]) and 93.5% in assay [3] (setting [7]). For the same compound, the differential viability (reversal) in assay [3] (H69AR cells + 2 uM doxorubicin) was 4.75% (inactive). Moreover, the inhibition in assay [4] was -2.73% (inactive); in assay [5] it was 4.44% (inactive).
As to `COc1ccc(OC)c(S(=O)(=O)NCCO)c1`, the viability in assay [1] is 87.5% (inactive); in assay [2] it was 95.2% (inactive); in assay [3] (setting [6]), 80.7%; in assay [3] (setting [7]), 95.2%. Besides, in assay [3] (H69AR cells + 2 uM doxorubicin), the differential viability (reversal) was 14.5% (inactive). The inhibition in assay [4] was -2.34% (inactive); in assay [5] it was 6.35% (inactive).
Turning to `Cc1ccccc1NC(=O)C1CCC(C)(C(=O)O)C1(C)C` (stereo unspecified), the viability was 92.7% (inactive) in assay [1], 99.8% (inactive) in assay [2], 98.8% in assay [3] (setting [6]) and 99.8% in assay [3] (setting [7]). Besides, the differential viability (reversal) in assay [3] (H69AR cells + 2 uM doxorubicin) was 0.94% (inactive). Also, the results for the inhibition in assay [4] and in assay [5] were -0.78% (inactive) and -7.3% (inactive), respectively.
`Cc1ccc(OCc2nnc(SCC(=O)N3CCOCC3)n2C)cc1`: the viability in assay [1] is 102% (inactive); in assay [2], 106% (inactive); in assay [3] (setting [6]), 88.5%; in assay [3] (setting [7]), 106%. In assay [3] (H69AR cells + 2 uM doxorubicin), the differential viability (reversal) was 17.4% (inactive). Moreover, the inhibition was -0.93% (inactive) in assay [4] and -6.35% (inactive) in assay [5].
Consider `N#CCc1nc(CSc2nc3ccccc3s2)cs1`, for which the viability in assay [1] was 99.1% (inactive); in assay [2], 91.3% (inactive); in assay [3] (setting [6]) it was 82.4%; in assay [3] (setting [7]), 91.3%. For the same compound, the differential viability (reversal) in assay [3] (H69AR cells + 2 uM doxorubicin) was 8.82% (inactive). Further, the inhibition is -1.04% (inactive) in assay [4] and 3.02% (inactive) in assay [5].
For `Cc1ccc(S(=O)(=O)NCCCNC(=O)N2CCOCC2)cc1`, the viability in assay [1] is 100% (inactive); in assay [2] it was 106% (inactive); in assay [3] (setting [6]) it was 92.4%; in assay [3] (setting [7]) it was 106%. Moreover, the differential viability (reversal) in assay [3] (H69AR cells + 2 uM doxorubicin) is 13.5% (inactive). The figures for the inhibition in assay [4] and in assay [5] were -1.05% (inactive) and 3.81% (inactive), respectively.
For `O=C(Nc1nc(-c2ccc(S(=O)(=O)N3CCCC3)cc2)cs1)C1COc2ccccc2O1` (stereo unspecified), the viability was 79.1% (inactive) in assay [1], 90.3% (inactive) in assay [2], 91.8% in assay [3] (setting [6]) and 90.3% in assay [3] (setting [7]). The differential viability (reversal) in assay [3] (H69AR cells + 2 uM doxorubicin) is -1.52% (inactive). For the same compound, the inhibition was -3.73% (inactive) in assay [4] and -6.83% (inactive) in assay [5].
`Cc1cc(C)c(S(=O)(=O)N(C)CC(N)=O)c(C)c1`: the viability is 95% (inactive) in assay [1], 91.7% (inactive) in assay [2], 104% in assay [3] (setting [6]) and 91.7% in assay [3] (setting [7]). In assay [3] (H69AR cells + 2 uM doxorubicin), the differential viability (reversal) was -12.6% (inactive). Moreover, the inhibition was 2.37% (inactive) in assay [4] and -4.13% (inactive) in assay [5].
As to `O=c1nc(N2CCCC2)nc(Nc2ccccc2)[nH]1`, the viability in assay [1] was 100% (inactive); in assay [2] it was 83.7% (inactive); in assay [3] (setting [6]), 87%; in assay [3] (setting [7]) it was 83.7%. The differential viability (reversal) in assay [3] (H69AR cells + 2 uM doxorubicin) was -3.31% (inactive). In addition, the inhibition is -2.47% (inactive) in assay [4] and -4.92% (inactive) in assay [5].
With `Cc1ccc(SCCC(=O)N(C)C)cc1`, the viability in assay [1] was 105% (inactive); in assay [2] it was 103% (inactive); in assay [3] (setting [6]), 84.6%; in assay [3] (setting [7]), 103%. Further, the differential viability (reversal) in assay [3] (H69AR cells + 2 uM doxorubicin) was 18.3% (inactive). The inhibition in assay [4] was -2.89% (inactive); in assay [5], 0% (inactive).
For the compound `COc1ccccc1C(=O)Nc1ccccc1C(=O)N1CCCC1`, the viability in assay [1] is 92.3% (inactive); in assay [2], 96% (inactive); in assay [3] (setting [6]), 84.1%; in assay [3] (setting [7]) it was 96%. Moreover, in assay [3] (H69AR cells + 2 uM doxorubicin), the differential viability (reversal) is 11.9% (inactive). Moreover, the inhibition in assay [4] is -4.68% (inactive); in assay [5], 1.27% (inactive).
Consider `Cn1c(=O)c2c(nc(SCC(=O)NCc3ccc4c(c3)OCO4)n2Cc2ccccc2)n(C)c1=O`, for which the viability in assay [1] is 93.4% (inactive); in assay [2] it was 92.6% (inactive); in assay [3] (setting [6]), 99.7%; in assay [3] (setting [7]), 92.6%. Further, in assay [3] (H69AR cells + 2 uM doxorubicin), the differential viability (reversal) was -7.06% (inactive). The inhibition in assay [4] is 0.26% (inactive); in assay [5], -4.13% (inactive).
`O=C(Nc1cc(C(F)(F)F)ccc1Cl)c1cc(C2CC2)on1`: the viability in assay [1] is 96.4% (inactive); in assay [2], 91% (inactive); in assay [3] (setting [6]) it was 87.4%; in assay [3] (setting [7]), 91%. In addition, in assay [3] (H69AR cells + 2 uM doxorubicin), the differential viability (reversal) is 3.55% (inactive). Moreover, the values for the inhibition in assay [4] and in assay [5] were -3.82% (inactive) and 0.63% (inactive), respectively.
Regarding `COc1ccc(C(=O)N2CCOCC2)cc1Br`, the viability in assay [1] is 116% (inactive); in assay [2], 101% (inactive); in assay [3] (setting [6]), 95%; in assay [3] (setting [7]) it was 101%. The differential viability (reversal) in assay [3] (H69AR cells + 2 uM doxorubicin) is 5.83% (inactive). For the same compound, the values for the inhibition in assay [4] and in assay [5] were -2.24% (inactive) and -4.92% (inactive), respectively.
In the case of `COc1ccc(NC(=O)N2CCC(O)(c3cccnc3)CC2)c(OC)c1`, the viability was 83.6% (inactive) in assay [1], 98.4% (inactive) in assay [2], 86.1% in assay [3] (setting [6]) and 98.4% in assay [3] (setting [7]). For the same compound, the differential viability (reversal) in assay [3] (H69AR cells + 2 uM doxorubicin) was 12.3% (inactive). Besides, the results for the inhibition in assay [4] and in assay [5] were -1.43% (inactive) and -1.11% (inactive), respectively.
Consider `COc1oc(-c2ccccc2)nc1C(F)(F)F`, for which the viability is 94.3% (inactive) in assay [1], 109% (inactive) in assay [2], 99.9% in assay [3] (setting [6]) and 109% in assay [3] (setting [7]). Also, the differential viability (reversal) in assay [3] (H69AR cells + 2 uM doxorubicin) is 9.45% (inactive). The inhibition is -3.82% (inactive) in assay [4] and -2.38% (inactive) in assay [5].
On to `O=C(O)CCc1ccc(-c2ccccc2)n1CC(=O)O`, for which the viability in assay [1] is 88.9% (inactive); in assay [2] it was 93% (inactive); in assay [3] (setting [6]) it was 91.1%; in assay [3] (setting [7]), 93%. Moreover, the differential viability (reversal) in assay [3] (H69AR cells + 2 uM doxorubicin) was 1.87% (inactive). Also, the inhibition in assay [4] was -1.43% (inactive); in assay [5] it was 12.5% (inactive).

Source of the values: PubChem BioAssay.
